As a reminder, the inhibition in vivo is the share of the control response that was lost under treatment.

Each structure is given as a SMILES string. Active and inactive are the calls of the source. No cut-off for these calls is given here.

In test [1] the test system is Rattus norvegicus. Kind of test: Antiinflammatory activity against carrageenan-induced paw edema in Wistar rat assessed as reduction of paw edema at 250 mg/kg after 3 hrs relative to control. Type of test: functional. A digest of the protocol: (§1)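 Rats, five per group, were dosed orally with suspensions in 2% gum acacia. After 45 min, freshly prepared 10 mg/ml carrageenan was injected subplantar into the left hind paw, with saline in the contralateral paw. Paw volume was measured by volume differential meter immediately and hourly to 4 h. Percent protection was calculated versus control. Data are means ± SE, analysed by Student's t-test.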

Test [2] has as its system Rattus norvegicus. The test is described as follows: Antiinflammatory activity against carrageenan-induced paw edema in Wistar rat assessed as reduction of paw edema at 250 mg/kg after 4 hrs relative to control. Type of test: functional. In short, it runs like this:
as §1
A general note: Carrageenan injected into the paw causes an acute inflammation.

The test system of test [3] is Rattus norvegicus. Kind of test: Antiarthritic activity against Mycobacterium tuberculosis-induced rat arthritic model assessed as inhibition of chronic phase inflammation at 250 mg/kg relative to control. Type of test: functional. A digest of the protocol: (§2)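 Adjuvant arthritis in rats, five per group. A 5 mg/ml suspension of heat-killed Mycobacterium tuberculosis in liquid paraffin was injected subplantar into the left hind foot. Oral dosing ran from one day before immunization to day 13. Paw volume was measured on alternate days, and percent change was calculated versus the vehicle control. The chronic phase begins after day 8. Data are means ± SE, analysed by Student's t-test.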

In test [4] the test system is Rattus norvegicus. Kind of test: Antiinflammatory activity against carrageenan-induced paw edema in Wistar rat assessed as reduction of paw edema at 100 mg/kg relative to control. Further details: scale not given: the % may be the effect or the level left. Type of test: functional. In short, it runs like this: as §1
Test [5] concerns Rattus norvegicus. The test is described as follows: Antiarthritic activity against Mycobacterium tuberculosis-induced rat arthritic model assessed as inhibition of acute phase inflammation at 100 mg/kg relative to control. Type of test: functional, organism-based. Further details: dose 100 mg/kg. In short, it runs like this: as §2
For test [6], the system named is Rattus norvegicus. The test is described as follows: Antiarthritic activity against Mycobacterium tuberculosis-induced rat arthritic model assessed as inhibition of chronic phase inflammation at 100 mg/kg relative to control. Further details: dose 100 mg/kg. Type of test: functional, organism-based. In short, it runs like this: as §2
The test system of test [7] is Rattus norvegicus. Kind of test: Antiinflammatory activity against carrageenan-induced paw edema in Wistar rat assessed as reduction of paw edema at 250 mg/kg relative to control. Type of test: functional, organism-based. Further details: dose 250 mg/kg. In short, it runs like this: as §1
Test [8] relates to Rattus norvegicus. The test is described as follows: Antiarthritic activity against Mycobacterium tuberculosis-induced rat arthritic model at 250 mg/kg relative to control. The test is classed as functional, organism-based. Further details: dose 250 mg/kg. A digest of the protocol:
as §2

For `C[C@H]1[C@H](C)CC[C@]2(C)CC[C@]3(C)C(=CC[C@@H]4[C@@]5(C)CC[C@@H](O)[C@](C)(C(=O)O)[C@@H]5CC[C@]43C)[C@H]12` [BOSWELLIC ACID], the inhibition in vivo at 250 mg/kg in the test with Rattus norvegicus [1] worked out at 28.6%; in the test with Rattus norvegicus [2], 25.8%; in the test on Rattus norvegicus [3], 36.4%.

As for `N[C@@H]1[C@@H](O)[C@H](O)[C@@H](CO)O[C@H]1O` [GLUCOSAMINE], the inhibition in vivo at 250 mg/kg in the test with Rattus norvegicus [1] is 15.2%; in the test with Rattus norvegicus [2], 16.1%; with Rattus norvegicus [3] it was 21.6%.

Turning to `CC(C)Cc1ccc([C@H](C)C(=O)O)cc1` [DEXIBUPROFEN], the Activity in the test with Rattus norvegicus [4] is reported as 55.64%. Also, the outcome with Rattus norvegicus [5] and with Rattus norvegicus [6] was Active.

In the case of `C[C@H]1[C@H](C)CC[C@]2(C)CC[C@]3(C)C(=CC(=O)[C@@H]4[C@@]5(C)CC[C@@H](O)[C@](C)(C(=O)O)[C@@H]5CC[C@]43C)[C@H]12`, the result in the test with Rattus norvegicus [7] and in the test with Rattus norvegicus [8] was Active.

Turning to `CC1(C)CC[C@]2(C)CC[C@]3(C)C(=CC[C@@H]4[C@@]5(C)CC[C@@H](O)[C@](C)(C(=O)O)[C@@H]5CC[C@]43C)[C@@H]2C1`, the results for the inhibition in vivo at 250 mg/kg with Rattus norvegicus [1], with Rattus norvegicus [2] and in the test on Rattus norvegicus [3] were 28.6%, 25.8% and 36.4%, respectively.

The record behind these values is ChEMBL document CHEMBL1139963, “Boswellic acids and glucosamine show synergistic effect in preclinical anti-inflammatory study in rats” (2007).
